Test results taken from ChEMBL document CHEMBL2346640, “Bromo-deaza-SAH: a potent and selective DOT1L inhibitor” (Bioorg Med Chem, 2013).
The source made the active and inactive calls. No cut-off for these calls is given here.

Tests used:
[1] = target: Histone-lysine N-methyltransferase SUV39H2 (Homo sapiens) (UniProt Q9H5I1); experiment: Inhibition of SUV39H2 (unknown origin) using [3H]SAM assessed as inhibition of biotinylated-H3 (1 to 25 amino acid residues) methylation at 0.1 to 100 uM after 1 hr by scintillation proximity assay
Outline: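 Triplicate 1 h room-temperature reactions with compound at 100 nM–100 µM. Read on Flashplate after guanidine quench. Ki = IC50/2.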

[2] = species: Homo sapiens; experiment: Inhibition of PRC2 complex (unknown origin) using [3H]SAM assessed as inhibition of biotinylated-H3 (21 to 44 amino acid residues) methylation at 0.1 to 100 uM after 1 hr by scintillation proximity assay
[3] = target: T1, Histone-lysine N-methyltransferase SETD7 (Homo sapiens) (UniProt Q8WTS6); experiment: Inhibition of SETD7 (unknown origin) using [3H]SAM assessed as inhibition of biotinylated-H3 (1 to 25 amino acid residues) methylation at 0.1 to 100 uM after 1 hr by scintillation proximity assay
T1 sequence (whole entry): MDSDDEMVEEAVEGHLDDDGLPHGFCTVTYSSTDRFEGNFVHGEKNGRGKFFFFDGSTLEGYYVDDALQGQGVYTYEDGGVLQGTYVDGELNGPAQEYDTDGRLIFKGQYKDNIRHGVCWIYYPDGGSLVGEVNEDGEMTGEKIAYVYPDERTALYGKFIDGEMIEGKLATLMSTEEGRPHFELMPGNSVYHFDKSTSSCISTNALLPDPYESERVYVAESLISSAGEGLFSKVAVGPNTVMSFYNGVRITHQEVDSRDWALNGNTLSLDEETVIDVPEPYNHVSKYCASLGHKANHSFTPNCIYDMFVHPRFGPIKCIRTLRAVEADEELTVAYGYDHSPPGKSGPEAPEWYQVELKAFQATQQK
Outline: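 Triplicates, 1 h at room temperature, compound at 100 nM–100 µM. Guanidine HCl stop, then Flashplate CPM normalised to controls. Ki = IC50/2.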

[4] = target: Histone-lysine N-methyltransferase 2A (Homo sapiens) (UniProt Q03164); experiment: Inhibition of MLL1 (unknown origin) using [3H]SAM assessed as inhibition of biotinylated-H3 (1 to 25 amino acid residues) methylation at 0.1 to 100 uM after 1 hr by scintillation proximity assay
[5] = target: DNA (cytosine-5)-methyltransferase 1 (Homo sapiens, UniProt P26358); experiment: Inhibition of DNMT1 (unknown origin) using [3H]-SAM assessed as inhibition of dsDNA methylation after 1 hr by scintillation proximity assay
Outline: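 Incubated 1 h at 37 °C, quenched with guanidine HCl, then counted on a Flashplate. IC50 was taken at the SAM Km and converted to Ki as IC50/2.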

[6] = target: T2, Histone-lysine N-methyltransferase EHMT2 (Homo sapiens) (UniProt Q96KQ7); experiment: Inhibition of G9a (unknown origin) using [3H]SAM assessed as inhibition of biotinylated-H3 (1 to 25 amino acid residues) methylation after 1 hr by scintillation proximity assay
T2 sequence (whole entry): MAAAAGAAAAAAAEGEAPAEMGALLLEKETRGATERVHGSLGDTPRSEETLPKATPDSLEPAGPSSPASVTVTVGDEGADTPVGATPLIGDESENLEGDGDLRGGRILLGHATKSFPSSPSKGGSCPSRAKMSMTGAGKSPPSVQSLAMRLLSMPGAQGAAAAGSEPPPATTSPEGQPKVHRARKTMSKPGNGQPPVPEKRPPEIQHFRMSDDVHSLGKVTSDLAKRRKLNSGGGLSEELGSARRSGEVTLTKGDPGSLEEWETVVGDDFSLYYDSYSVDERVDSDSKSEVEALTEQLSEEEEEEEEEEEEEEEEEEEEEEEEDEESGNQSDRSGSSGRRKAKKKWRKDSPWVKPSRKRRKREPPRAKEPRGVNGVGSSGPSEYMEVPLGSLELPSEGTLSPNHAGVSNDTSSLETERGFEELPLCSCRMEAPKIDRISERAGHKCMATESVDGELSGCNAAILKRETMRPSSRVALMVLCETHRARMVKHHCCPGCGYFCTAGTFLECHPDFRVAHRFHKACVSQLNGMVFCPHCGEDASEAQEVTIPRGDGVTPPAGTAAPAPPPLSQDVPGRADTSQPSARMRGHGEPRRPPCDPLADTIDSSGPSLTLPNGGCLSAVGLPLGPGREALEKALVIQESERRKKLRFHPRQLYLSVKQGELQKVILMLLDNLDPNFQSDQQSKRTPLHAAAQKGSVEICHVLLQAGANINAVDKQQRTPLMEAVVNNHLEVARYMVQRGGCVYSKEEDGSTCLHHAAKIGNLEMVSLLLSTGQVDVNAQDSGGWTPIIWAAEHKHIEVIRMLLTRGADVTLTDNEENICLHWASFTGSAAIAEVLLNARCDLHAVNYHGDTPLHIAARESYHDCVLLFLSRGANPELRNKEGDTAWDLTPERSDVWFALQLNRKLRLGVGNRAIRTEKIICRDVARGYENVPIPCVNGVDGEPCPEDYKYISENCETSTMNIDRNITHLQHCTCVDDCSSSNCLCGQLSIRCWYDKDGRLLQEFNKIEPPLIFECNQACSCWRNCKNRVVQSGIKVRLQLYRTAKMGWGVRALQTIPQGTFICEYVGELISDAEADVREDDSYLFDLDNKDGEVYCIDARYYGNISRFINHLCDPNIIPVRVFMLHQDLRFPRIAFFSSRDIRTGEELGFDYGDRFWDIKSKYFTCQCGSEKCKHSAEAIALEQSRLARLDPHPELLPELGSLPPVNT
Outline: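 Triplicates, 1 h at room temperature. Guanidine HCl stop, then Flashplate CPM. Compound at 100 nM–100 µM. Activity normalised to no-compound (100%) and no-enzyme (0%) controls. Ki = IC50/2.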

[7] = target: T3, Nicotinamide N-methyltransferase (Homo sapiens, UniProt P40261); experiment: Inhibition of recombinant full length human NNMT measured for 30 mins by SAHH-coupled fluorescence assay
T3 sequence (P40261 whole entry): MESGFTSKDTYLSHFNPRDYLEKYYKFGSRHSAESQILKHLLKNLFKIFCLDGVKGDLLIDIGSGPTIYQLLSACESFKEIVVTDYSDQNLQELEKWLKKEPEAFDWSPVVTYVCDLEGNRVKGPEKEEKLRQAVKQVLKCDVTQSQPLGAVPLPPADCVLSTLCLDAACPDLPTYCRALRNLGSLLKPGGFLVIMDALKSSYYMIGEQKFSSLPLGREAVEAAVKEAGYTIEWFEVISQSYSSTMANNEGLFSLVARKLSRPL
Outline: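 Compound at 0.1–100 µM. Fluorescence (ex 360, em 528 nm) followed for 30 min; rates taken from initial linear slopes and expressed as % activity. IC50 from a four-parameter logistic fit; SD from three independent experiments.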

[8] = target: Protein arginine N-methyltransferase 5 (Homo sapiens, UniProt O14744); experiment: Inhibition of PRMT5 (unknown origin) using [3H]SAM after 1 hr by scintillation proximity assay
Outline: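 Triplicates, 1 h at room temperature, compound at 100 nM–100 µM. Guanidine quench, then Flashplate counting. Ki calculated as IC50/2.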

[9] = target: T4, N-lysine methyltransferase KMT5A (Homo sapiens) (UniProt Q9NQR1); experiment: Inhibition of SETD8 (unknown origin) using [3H]SAM assessed as inhibition of biotinylated-H4 (1 to 24 amino acid residues) methylation at 0.1 to 100 uM after 1 hr by scintillation proximity assay
T4 sequence (whole entry): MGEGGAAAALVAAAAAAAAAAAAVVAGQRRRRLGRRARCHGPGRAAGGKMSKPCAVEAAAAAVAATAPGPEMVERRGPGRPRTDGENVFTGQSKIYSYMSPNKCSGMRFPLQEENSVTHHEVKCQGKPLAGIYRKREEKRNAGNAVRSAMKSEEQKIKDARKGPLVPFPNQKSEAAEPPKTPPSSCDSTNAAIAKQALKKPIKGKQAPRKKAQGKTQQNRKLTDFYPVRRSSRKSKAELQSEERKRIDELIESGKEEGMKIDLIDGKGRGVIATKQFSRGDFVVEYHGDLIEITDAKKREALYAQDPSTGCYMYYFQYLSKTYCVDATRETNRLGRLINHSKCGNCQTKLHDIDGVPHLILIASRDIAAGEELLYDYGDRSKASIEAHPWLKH

[10] = target: T5, Histone-lysine N-methyltransferase EHMT1 (Homo sapiens) (UniProt Q9H9B1); experiment: Inhibition of EHMT1 (unknown origin) using [3H]SAM assessed as inhibition of biotinylated-H3 (1 to 25 amino acid residues) methylation at 0.1 to 100 uM after 1 hr by scintillation proximity assay
T5 sequence (whole entry): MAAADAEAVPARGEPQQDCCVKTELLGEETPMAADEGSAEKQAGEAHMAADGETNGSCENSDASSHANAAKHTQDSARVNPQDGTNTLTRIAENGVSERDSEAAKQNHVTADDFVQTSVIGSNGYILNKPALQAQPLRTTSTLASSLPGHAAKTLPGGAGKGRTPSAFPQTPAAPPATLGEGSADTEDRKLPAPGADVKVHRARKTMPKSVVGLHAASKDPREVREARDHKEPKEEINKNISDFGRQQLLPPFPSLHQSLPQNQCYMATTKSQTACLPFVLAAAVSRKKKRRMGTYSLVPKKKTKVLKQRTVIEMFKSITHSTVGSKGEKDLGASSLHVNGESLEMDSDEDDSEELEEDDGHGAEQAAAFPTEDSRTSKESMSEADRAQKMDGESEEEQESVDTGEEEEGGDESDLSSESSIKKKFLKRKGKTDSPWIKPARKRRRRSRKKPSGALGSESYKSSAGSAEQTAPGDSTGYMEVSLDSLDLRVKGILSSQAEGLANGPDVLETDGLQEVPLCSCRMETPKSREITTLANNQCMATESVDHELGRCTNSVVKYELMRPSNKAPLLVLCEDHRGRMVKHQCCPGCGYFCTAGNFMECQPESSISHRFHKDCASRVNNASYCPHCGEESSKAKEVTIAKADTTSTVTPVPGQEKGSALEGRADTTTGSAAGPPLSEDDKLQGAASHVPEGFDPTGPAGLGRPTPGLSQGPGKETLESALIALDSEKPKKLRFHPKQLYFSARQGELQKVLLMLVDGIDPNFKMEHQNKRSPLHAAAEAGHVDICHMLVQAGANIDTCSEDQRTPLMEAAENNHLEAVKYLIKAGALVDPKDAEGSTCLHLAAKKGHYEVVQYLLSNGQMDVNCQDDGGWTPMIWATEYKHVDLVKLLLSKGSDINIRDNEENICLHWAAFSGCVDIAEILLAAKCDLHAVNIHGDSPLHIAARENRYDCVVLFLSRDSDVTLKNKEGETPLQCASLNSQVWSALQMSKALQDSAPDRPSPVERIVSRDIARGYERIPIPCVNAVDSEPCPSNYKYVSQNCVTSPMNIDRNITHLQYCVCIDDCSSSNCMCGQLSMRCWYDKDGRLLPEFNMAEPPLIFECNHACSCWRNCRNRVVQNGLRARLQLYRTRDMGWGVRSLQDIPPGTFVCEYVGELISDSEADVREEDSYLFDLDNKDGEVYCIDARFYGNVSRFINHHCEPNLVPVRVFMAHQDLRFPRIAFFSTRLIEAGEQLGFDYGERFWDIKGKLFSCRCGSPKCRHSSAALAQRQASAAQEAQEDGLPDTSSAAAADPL
Outline: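 Triplicates, 1 h at room temperature. Compound range 100 nM–100 µM. Guanidine stop, then Flashplate counting against no-compound and no-enzyme controls. Ki derived as IC50/2.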

[11] = target: Protein arginine N-methyltransferase 3 (Homo sapiens, UniProt O60678); experiment: Inhibition of PRMT3 (unknown origin) using [3H]SAM assessed as inhibition of biotinylated-H4 (1 to 24 amino acid residues) methylation after 1 hr by scintillation proximity assay
Protein arginine N-methyltransferase 3, sequence (O60678 whole entry, the tested form may be a part): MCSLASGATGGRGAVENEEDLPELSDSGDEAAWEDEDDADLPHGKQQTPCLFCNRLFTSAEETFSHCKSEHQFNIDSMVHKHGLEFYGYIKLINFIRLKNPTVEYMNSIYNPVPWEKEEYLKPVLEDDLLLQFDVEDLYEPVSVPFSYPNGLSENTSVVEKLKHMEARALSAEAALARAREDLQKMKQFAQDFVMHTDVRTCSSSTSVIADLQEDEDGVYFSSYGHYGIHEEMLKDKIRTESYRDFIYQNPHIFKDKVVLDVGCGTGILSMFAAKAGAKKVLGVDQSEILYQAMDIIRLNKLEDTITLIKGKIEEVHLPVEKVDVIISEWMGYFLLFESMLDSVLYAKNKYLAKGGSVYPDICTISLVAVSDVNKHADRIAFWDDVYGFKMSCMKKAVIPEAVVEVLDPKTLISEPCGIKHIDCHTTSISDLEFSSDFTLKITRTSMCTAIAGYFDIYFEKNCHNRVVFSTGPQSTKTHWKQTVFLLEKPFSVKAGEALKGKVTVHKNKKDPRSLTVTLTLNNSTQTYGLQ

Protein arginine N-methyltransferase 5, sequence (O14744 whole entry): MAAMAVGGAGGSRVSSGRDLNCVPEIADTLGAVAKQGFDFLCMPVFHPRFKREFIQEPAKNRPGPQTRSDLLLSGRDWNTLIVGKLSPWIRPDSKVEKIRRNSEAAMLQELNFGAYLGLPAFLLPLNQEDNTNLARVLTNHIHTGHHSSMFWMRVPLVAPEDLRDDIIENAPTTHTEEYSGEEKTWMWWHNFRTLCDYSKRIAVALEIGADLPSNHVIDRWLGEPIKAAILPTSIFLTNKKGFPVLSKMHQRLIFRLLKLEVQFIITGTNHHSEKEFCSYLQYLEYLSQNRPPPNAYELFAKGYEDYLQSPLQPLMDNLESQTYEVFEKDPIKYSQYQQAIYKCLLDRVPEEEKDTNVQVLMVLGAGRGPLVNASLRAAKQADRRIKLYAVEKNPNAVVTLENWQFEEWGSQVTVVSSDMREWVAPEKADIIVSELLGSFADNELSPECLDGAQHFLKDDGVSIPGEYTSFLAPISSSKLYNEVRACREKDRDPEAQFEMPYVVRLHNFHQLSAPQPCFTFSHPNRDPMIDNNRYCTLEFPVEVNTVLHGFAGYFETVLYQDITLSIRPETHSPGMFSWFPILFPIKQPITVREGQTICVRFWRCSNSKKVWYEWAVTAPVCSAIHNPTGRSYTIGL
DNA (cytosine-5)-methyltransferase 1, sequence (P26358 whole entry): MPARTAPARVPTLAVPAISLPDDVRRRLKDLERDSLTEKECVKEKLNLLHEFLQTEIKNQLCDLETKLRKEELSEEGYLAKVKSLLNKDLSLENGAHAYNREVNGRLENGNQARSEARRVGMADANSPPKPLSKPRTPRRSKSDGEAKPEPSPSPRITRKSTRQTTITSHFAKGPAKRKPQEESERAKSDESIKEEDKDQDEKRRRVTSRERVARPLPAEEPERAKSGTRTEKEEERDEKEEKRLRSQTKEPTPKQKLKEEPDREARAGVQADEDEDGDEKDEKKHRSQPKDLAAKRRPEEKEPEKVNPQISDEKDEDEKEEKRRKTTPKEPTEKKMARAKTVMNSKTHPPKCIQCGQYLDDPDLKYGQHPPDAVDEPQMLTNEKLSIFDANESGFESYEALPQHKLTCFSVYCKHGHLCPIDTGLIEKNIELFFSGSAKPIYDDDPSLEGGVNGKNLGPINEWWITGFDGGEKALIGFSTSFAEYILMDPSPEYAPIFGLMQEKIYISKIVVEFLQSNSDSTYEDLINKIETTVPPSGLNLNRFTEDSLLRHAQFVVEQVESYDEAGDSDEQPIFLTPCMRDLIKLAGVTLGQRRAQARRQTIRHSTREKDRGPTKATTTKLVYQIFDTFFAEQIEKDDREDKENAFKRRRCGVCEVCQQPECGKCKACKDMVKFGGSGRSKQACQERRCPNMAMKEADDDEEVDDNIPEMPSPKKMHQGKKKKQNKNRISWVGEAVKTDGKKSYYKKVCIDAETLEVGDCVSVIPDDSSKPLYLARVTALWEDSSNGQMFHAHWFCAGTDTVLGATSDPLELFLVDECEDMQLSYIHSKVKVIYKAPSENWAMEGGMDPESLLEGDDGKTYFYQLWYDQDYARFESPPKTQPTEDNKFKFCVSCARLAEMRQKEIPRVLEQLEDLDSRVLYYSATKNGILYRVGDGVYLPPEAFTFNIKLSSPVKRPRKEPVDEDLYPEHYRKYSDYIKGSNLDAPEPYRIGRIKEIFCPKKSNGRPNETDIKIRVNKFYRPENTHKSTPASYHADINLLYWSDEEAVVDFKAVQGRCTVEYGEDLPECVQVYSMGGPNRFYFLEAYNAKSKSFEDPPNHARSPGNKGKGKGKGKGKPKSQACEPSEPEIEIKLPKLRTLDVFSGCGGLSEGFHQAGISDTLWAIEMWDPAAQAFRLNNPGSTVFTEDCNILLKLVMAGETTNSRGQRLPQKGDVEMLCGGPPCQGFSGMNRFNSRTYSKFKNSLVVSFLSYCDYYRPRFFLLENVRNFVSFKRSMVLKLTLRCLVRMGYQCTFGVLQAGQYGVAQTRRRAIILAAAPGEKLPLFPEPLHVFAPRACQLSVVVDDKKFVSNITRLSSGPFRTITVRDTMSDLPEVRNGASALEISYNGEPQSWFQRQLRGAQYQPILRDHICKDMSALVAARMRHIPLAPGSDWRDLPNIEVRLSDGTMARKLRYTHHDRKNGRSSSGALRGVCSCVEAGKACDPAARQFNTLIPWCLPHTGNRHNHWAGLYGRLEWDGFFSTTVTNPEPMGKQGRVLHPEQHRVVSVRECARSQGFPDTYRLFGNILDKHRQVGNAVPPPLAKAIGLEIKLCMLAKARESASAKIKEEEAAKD
Histone-lysine N-methyltransferase SUV39H2 (Homo sapiens), sequence (Q9H5I1 whole entry, the tested form may be a part): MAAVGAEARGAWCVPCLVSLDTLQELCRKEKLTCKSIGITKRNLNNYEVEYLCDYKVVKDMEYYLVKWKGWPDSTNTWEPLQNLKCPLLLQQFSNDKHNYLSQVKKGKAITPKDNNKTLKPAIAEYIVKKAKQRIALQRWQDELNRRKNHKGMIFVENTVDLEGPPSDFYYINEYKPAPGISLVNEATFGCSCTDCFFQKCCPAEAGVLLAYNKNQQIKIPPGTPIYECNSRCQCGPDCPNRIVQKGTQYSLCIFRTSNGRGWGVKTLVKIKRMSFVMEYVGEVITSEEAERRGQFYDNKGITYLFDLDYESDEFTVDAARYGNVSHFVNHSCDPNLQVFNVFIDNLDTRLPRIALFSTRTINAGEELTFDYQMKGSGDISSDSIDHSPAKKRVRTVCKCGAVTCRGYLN

Nc1ncnc2c1c(Br)cn2[C@@H]1O[C@H](CSCC[C@H](N)C(=O)O)[C@@H](O)[C@H]1O
inhibition [1]: inactive
inhibition [2]: inactive
inhibition [3]: inactive
inhibition [4]: inactive
IC50 [5]: 1.9 µM
Ki [5]: 0.95 µM
inhibition [6]: inactive
IC50 [7]: 1.5 µM
Ki [7]: 0.75 µM
IC50 [8]: 2.3 µM
Ki [8]: 1.15 µM
inhibition [9]: inactive
inhibition [10]: inactive
IC50 [11]: 2.3 µM
Ki [11]: 1.15 µM
